Test results: ChEMBL document CHEMBL3297713, “Discovery, optimization, and biological evaluation of 5-(2-(trifluoromethyl)phenyl)indazoles as a novel class of transient receptor potential A1 (TRPA1) antagonists” (J Med Chem, 2014)

Legend:
[1] = target: Transient receptor potential cation channel subfamily A member 1 (Homo sapiens, UniProt O75762); experiment: Antagonist activity at human TRPA1 expressed in CHO-TREX cells assessed as inhibition of cinnamaldehyde-induced calcium flux incubated 10 mins prior to cinnamaldehyde addition by FLIPR assay relative to control; type: cell-based
Summary of the method: (§1)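 TRPA1-expressing CHO-TREX cells, channel expression induced with tetracycline (0.5 µg/mL human, 1 µg/mL mouse or rat). Cells loaded with Fluo4-AM for 90 min at room temperature, washed, then test agent added in HBSS/20 mM HEPES/2.5 mM probenecid/0.1% BSA. Agonist added 10 min later at EC80: human cinnamaldehyde 30 µM, AITC 2.5 µM, dibenzoxazepine-carboxamide 5 nM; rat and mouse cinnamaldehyde 40 µM. FLIPR calcium flux; mean of triplicates fitted to sigmoidal dose-response curves.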

[2] = target: T1, Transient receptor potential cation channel subfamily V member 3 (Homo sapiens, UniProt Q8NET8); experiment: (§2) Antagonist activity at human TRPV3 expressed in CHOK1 cells assessed as inhibition of 2-APB-induced calcium flux incubated 10 mins prior to 2-APB addition by FLIPR assay relative to control; type: cell-based, CHO-K1
T1 sequence (Q8NET8 whole entry): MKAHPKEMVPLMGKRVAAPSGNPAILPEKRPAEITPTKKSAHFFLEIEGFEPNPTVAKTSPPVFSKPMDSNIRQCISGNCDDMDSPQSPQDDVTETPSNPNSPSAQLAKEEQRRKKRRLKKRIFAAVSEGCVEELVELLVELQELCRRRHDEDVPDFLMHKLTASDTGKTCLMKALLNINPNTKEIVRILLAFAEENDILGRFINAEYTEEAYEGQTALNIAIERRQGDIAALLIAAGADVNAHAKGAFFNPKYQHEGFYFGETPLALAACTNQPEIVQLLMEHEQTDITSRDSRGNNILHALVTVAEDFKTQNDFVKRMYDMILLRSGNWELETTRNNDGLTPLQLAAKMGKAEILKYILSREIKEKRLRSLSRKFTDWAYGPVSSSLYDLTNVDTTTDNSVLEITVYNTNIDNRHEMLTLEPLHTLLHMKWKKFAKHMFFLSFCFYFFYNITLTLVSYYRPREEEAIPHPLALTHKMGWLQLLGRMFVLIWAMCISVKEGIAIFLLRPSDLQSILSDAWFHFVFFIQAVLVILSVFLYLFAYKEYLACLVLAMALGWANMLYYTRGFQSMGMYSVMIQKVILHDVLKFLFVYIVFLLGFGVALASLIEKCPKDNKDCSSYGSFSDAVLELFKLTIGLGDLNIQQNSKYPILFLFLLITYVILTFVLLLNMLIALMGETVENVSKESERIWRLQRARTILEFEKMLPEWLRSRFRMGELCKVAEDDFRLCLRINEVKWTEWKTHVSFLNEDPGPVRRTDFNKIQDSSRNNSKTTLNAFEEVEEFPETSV

[3] = target: T2, Transient receptor potential cation channel subfamily V member 3 (Homo sapiens) (UniProt Q8NET8); experiment: as §2; type: cell-based; design: concentration or dose not given beside the values; details: CHO-K1
T2 sequence (whole entry): T1 sequence (Q8NET8 whole entry)

[4] = Oral bioavailability in Wistar rat at 10 mg/kg; type: ADME, organism-based; details: in vivo
Summary of the method: (§3)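 Male Wistar rats dosed orally at 10 mg/kg as a suspension in 0.5% methylcellulose/0.5% Tween80.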

[5] = Volume of distribution at steady state in Wistar rat at 3 mg/kg, iv; type: ADME, organism-based; design: dose 3 mg/kg, route intravenous; details: in vivo, read-out: Vdss
[6] = AUC in Wistar rat at 10 mg/kg, po; type: ADME, organism-based; design: dose 10 mg/kg, route oral; details: plasma; summary of the method: as §3
[7] = Clearance in Wistar rat at 3 mg/kg, iv; type: ADME, organism-based; design: dose 3 mg/kg, route intravenous; details: in vivo
Summary of the method: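 Wistar rats given 3 mg/kg i.v. as a solution in 75% PEG300/25% D5W.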

[8] = target: Transient receptor potential cation channel subfamily A member 1 (Mus musculus, UniProt Q8BLA8); experiment: (§4) Antagonist activity at mouse TRPA1 expressed in CHO-TREX cells assessed as inhibition of cinnamaldehyde-induced calcium flux incubated 10 mins prior to cinnamaldehyde addition by FLIPR assay relative to control; type: cell-based; summary of the method: as §1
[9] = target: Transient receptor potential cation channel subfamily A member 1 (Mus musculus) (UniProt Q8BLA8); experiment: as §4; type: cell-based; design: concentration or dose not given beside the values; summary of the method: as §1
[10] = Cmax in Wistar rat at 10 mg/kg, po; type: ADME, organism-based; design: dose 10 mg/kg, route oral; details: in vivo; summary of the method: as §3
[11] = target: Transient receptor potential cation channel subfamily A member 1 (Rattus norvegicus, UniProt Q6RI86); experiment: (§5) Antagonist activity at rat TRPA1 expressed in CHO-TREX cells assessed as inhibition of cinnamaldehyde-induced calcium flux incubated 10 mins prior to cinnamaldehyde addition by FLIPR assay relative to control; type: cell-based; summary of the method: as §1
[12] = target: Transient receptor potential cation channel subfamily A member 1 (Rattus norvegicus) (UniProt Q6RI86); experiment: as §5; type: cell-based; design: concentration or dose not given beside the values; summary of the method: as §1
[13] = target: Transient receptor potential cation channel subfamily M member 8 (Homo sapiens, UniProt Q7Z2W7); experiment: Antagonist activity at human TRPM8 expressed in CHOK1 cells assessed as inhibition of menthol-induced calcium flux incubated 10 mins prior to menthol addition by FLIPR assay relative to control; type: cell-based, CHO-K1; details: for inhibition: CHO-K1
[14] = test system: CHO-K1; experiment: Selectivity ratio of IC50 for human TRPV1 expressed in CHOK1 cells to IC50 for human TRPA1 expressed in CHO-TREX cells; type: cell-based
Summary of the method: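 Stable hTRPV1 CHO-K1 and tetracycline-induced (0.5 µg/mL) hTRPA1 CHO-TREX cells were loaded with Fluo4-AM for 90 min at room temperature and read on FLIPR. Antagonist preincubation was 10 min before EC80 agonist: capsaicin 40 nM (TRPV1); cinnamaldehyde 30 µM, AITC 2.5 µM or dibenzoxazepine carboxamide 5 nM (TRPA1). Buffer contained probenecid and BSA. IC50s were fitted from triplicate means of max−min calcium signal.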

[15] = test system: CHO-K1; experiment: Selectivity ratio of IC50 for human TRPV3 expressed in CHOK1 cells to IC50 for human TRPA1 expressed in CHO-TREX cells; type: cell-based
Summary of the method: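 Calcium influx was measured by FLIPR in Fluo4-AM-loaded cells: hTRPV3 CHO-K1 challenged with 40 µM 2-APB, and hTRPA1 CHO-TREX (0.5 µg/mL tetracycline) challenged with 30 µM cinnamaldehyde, 2.5 µM AITC or 5 nM dibenzoxazepine carboxamide, all at EC80. Compounds were added 10 min ahead of agonist in HEPES-buffered HBSS with probenecid. Sigmoidal curves were fitted to triplicate means.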

[16] = test system: CHO-K1; experiment: Selectivity ratio of IC50 for human TRPM8 expressed in CHOK1 cells to IC50 for human TRPA1 expressed in CHO-TREX cells; type: cell-based
Summary of the method: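 FLIPR calcium-flux antagonist assays with Fluo4-AM loading (90 min, room temperature) in HBSS/20 mM HEPES/2.5 mM probenecid/0.1% BSA. Compound added 10 min before agonist at EC80: 40 µM menthol for CHO-K1 hTRPM8; for tetracycline-induced (0.5 µg/mL) CHO-TREX hTRPA1, 30 µM cinnamaldehyde, 2.5 µM AITC or 5 nM dibenzoxazepine carboxamide. Response is maximum minus minimum. IC50s come from sigmoidal fits of triplicate means.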

[17] = Tmax in Wistar rat at 10 mg/kg, po; type: ADME, organism-based; design: dose 10 mg/kg, route oral; details: in vivo; summary of the method: as §3
[18] = Half life in Wistar rat at 3 mg/kg, iv; type: ADME, organism-based; design: dose 3 mg/kg, route intravenous; details: in vivo
[19] = target: Transient receptor potential cation channel subfamily V member 1 (Homo sapiens, UniProt Q8NER1); experiment: Antagonist activity at human TRPV1 expressed in CHOK1 cells assessed as inhibition of capsaicin-induced calcium flux incubated 10 mins prior to capsaicin addition by FLIPR assay relative to control; type: cell-based, CHO-K1; details: for inhibition: CHO-K1
Transient receptor potential cation channel subfamily V member 1, sequence (Q8NER1 whole entry): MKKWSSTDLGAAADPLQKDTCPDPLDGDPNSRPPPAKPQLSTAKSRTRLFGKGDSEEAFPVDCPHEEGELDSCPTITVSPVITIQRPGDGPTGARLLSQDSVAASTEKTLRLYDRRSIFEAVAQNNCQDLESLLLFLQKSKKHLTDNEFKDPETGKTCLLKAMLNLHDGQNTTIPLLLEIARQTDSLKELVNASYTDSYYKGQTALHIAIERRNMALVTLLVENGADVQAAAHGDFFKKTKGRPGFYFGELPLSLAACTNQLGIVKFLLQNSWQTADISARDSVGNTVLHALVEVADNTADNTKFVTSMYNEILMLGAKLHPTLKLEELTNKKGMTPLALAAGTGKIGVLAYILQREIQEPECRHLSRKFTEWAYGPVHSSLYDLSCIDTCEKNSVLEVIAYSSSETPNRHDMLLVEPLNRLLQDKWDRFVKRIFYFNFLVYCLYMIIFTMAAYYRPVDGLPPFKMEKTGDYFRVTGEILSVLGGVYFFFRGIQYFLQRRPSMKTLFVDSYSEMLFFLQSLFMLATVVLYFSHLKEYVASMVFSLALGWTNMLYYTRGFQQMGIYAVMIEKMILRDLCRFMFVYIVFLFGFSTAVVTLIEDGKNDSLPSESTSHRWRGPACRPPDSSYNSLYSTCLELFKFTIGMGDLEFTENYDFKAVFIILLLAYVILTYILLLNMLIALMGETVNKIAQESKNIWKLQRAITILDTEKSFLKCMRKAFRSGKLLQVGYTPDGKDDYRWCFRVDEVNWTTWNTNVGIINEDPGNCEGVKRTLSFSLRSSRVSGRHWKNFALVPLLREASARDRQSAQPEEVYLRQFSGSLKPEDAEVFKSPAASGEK

Transient receptor potential cation channel subfamily A member 1 (Homo sapiens, UniProt O75762), sequence (O75762 whole entry): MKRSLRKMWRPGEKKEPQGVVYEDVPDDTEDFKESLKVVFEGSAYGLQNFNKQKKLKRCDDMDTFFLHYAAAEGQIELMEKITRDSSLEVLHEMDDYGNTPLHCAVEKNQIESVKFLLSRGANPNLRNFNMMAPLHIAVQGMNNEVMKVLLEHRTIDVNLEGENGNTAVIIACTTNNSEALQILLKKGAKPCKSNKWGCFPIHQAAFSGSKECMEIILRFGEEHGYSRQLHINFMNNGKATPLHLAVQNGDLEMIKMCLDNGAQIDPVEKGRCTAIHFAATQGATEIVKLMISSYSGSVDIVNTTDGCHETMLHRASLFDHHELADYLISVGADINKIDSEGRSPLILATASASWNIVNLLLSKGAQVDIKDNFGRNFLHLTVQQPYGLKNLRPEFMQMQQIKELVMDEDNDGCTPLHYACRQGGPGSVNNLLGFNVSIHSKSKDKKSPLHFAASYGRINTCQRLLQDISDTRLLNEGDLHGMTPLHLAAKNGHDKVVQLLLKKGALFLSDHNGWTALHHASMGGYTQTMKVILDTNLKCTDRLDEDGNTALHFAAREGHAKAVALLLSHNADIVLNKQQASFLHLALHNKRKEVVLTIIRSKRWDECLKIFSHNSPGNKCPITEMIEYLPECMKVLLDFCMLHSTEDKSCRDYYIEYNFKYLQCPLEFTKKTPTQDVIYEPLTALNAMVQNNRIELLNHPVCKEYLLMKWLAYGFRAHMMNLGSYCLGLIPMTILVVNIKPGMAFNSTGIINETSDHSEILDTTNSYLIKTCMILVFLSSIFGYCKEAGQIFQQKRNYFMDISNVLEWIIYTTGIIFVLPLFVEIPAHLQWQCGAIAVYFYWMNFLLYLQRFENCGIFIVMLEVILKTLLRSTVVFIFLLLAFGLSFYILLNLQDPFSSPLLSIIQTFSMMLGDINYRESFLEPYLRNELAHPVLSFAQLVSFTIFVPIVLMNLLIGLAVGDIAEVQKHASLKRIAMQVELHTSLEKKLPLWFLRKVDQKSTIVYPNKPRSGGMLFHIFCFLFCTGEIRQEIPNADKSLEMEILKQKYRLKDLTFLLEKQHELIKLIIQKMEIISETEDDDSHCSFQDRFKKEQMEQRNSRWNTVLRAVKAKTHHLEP
Transient receptor potential cation channel subfamily A member 1 (Rattus norvegicus), sequence (Q6RI86 whole entry): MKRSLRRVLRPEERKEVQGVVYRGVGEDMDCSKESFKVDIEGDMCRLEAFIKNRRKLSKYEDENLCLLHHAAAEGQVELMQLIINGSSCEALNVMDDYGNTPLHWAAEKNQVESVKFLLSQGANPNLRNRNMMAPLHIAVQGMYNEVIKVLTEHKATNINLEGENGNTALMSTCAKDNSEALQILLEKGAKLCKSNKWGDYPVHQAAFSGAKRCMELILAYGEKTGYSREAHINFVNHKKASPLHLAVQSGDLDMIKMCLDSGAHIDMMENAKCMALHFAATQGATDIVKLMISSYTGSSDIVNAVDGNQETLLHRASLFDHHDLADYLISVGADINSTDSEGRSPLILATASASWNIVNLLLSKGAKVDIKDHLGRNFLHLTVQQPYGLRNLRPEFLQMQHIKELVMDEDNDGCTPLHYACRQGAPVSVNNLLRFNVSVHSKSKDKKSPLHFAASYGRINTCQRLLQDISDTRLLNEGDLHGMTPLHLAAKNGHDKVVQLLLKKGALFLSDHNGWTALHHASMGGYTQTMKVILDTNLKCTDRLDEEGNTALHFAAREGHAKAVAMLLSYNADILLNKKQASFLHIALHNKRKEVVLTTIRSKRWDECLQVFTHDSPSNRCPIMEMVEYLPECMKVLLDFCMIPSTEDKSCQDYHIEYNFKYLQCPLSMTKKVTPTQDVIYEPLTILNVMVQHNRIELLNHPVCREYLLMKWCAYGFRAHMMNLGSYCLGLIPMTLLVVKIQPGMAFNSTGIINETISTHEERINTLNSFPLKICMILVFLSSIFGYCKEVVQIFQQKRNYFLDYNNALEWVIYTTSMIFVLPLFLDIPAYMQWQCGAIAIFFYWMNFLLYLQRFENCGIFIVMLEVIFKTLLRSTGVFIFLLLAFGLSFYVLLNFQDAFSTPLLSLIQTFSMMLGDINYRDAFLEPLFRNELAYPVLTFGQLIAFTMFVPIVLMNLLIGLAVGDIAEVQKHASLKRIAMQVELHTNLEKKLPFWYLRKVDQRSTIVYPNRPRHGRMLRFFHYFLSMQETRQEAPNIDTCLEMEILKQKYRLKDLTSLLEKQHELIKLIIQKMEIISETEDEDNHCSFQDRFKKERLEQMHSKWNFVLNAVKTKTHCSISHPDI
Transient receptor potential cation channel subfamily A member 1 (Rattus norvegicus, UniProt Q6RI86), sequence (Q6RI86 whole entry): as above
Transient receptor potential cation channel subfamily A member 1 (Mus musculus), sequence (Q8BLA8 whole entry): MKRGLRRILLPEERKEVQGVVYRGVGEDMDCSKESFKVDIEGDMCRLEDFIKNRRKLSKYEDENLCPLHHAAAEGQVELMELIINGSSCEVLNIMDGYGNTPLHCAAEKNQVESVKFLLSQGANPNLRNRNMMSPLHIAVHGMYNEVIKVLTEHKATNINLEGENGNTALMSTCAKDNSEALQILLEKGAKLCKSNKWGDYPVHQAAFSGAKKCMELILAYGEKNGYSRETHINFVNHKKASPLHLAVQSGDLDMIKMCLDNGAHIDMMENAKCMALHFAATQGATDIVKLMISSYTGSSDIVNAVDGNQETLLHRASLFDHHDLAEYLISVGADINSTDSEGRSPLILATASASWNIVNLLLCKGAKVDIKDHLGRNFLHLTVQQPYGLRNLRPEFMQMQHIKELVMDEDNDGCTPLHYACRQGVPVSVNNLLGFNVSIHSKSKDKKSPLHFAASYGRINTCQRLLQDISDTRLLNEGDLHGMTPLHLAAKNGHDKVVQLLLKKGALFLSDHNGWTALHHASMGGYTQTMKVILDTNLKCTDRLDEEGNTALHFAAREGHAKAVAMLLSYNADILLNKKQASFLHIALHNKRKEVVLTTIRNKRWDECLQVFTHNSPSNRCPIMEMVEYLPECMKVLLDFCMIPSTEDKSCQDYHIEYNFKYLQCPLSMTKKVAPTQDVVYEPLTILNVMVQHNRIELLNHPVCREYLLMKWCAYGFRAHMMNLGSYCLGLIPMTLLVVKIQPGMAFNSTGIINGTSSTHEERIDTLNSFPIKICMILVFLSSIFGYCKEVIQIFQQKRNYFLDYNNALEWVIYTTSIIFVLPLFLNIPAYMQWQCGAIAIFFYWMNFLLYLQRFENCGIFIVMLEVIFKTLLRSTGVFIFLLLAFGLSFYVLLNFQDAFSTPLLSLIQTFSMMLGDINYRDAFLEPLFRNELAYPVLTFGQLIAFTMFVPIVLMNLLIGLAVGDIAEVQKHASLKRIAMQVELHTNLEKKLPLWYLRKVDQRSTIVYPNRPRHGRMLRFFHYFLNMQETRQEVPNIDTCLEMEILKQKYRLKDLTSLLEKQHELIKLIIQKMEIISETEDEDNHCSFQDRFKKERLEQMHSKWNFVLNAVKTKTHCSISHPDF
Transient receptor potential cation channel subfamily A member 1 (Mus musculus, UniProt Q8BLA8), sequence (Q8BLA8 whole entry): as above

| Compound | IC50 [1] [µM] | inhibition [1] [%] | other results |
| --- | --- | --- | --- |
| N#Cc1cc2[nH]ncc2cc1-c1ccccc1C(F)(F)F | 0.129 | 100 |  |
| Fc1ccc(C(F)(F)F)c(-c2ccc3[nH]ncc3c2)c1 | 0.306 | 98 |  |
| N#Cc1ccccc1-c1ccc2[nH]ncc2c1 | 1.29 | 91 |  |
| Cc1ccccc1-c1ccc2[nH]ncc2c1 | 7.81 | 78 |  |
| COCc1cc2[nH]ncc2cc1-c1ccccc1C(F)(F)F | 0.142 | 97 |  |
| CCc1cc2[nH]ncc2cc1-c1ccccc1C(F)(F)F | 0.05 | 100 |  |
| c1ccc(-c2ccc3[nH]ncc3c2)cc1 | > 30 |  |  |
| CC(C)c1cc2[nH]ncc2cc1-c1ccccc1C(F)(F)F | 25.4 | 59 |  |
| CCOc1cc2[nH]ncc2cc1-c1ccccc1C(F)(F)F | 0.039 | 97 |  |
| FC(F)(F)Oc1cc2[nH]ncc2cc1-c1ccccc1C(F)(F)F | 0.036 | 99 | IC50 [2]: > 30 µM; inhibition [3]: 22%; IC50 [8]: 0.254 µM; inhibition [9]: 100%; IC50 [11]: 0.627 µM; inhibition [12]: 100%; IC50 [13]: 6.4 µM; inhibition [13]: 100%; Ratio IC50 [14]: > 100; Ratio IC50 [15]: > 100; Ratio IC50 [16]: > 100; IC50 [19]: 11.5 µM; inhibition [19]: 78% |
| FC(F)(F)Oc1ccccc1-c1ccc2[nH]ncc2c1 | 3.43 | 97 |  |
| FC(F)Oc1cc2[nH]ncc2cc1-c1ccccc1C(F)(F)F | 0.05 | 98 |  |
| Fc1cccc(C(F)(F)F)c1-c1ccc2[nH]ncc2c1 | 1.23 | 95 |  |
| FC(F)c1ccccc1-c1ccc2[nH]ncc2c1 | 2.2 | 93 |  |
| Fc1ccccc1-c1ccc2[nH]ncc2c1 | 3.95 | 68 |  |
| CC(C)(C)c1ccccc1-c1ccc2[nH]ncc2c1 | 3.4 | 96 |  |

Continued, in another order:

| IC50 [1] [µM] | inhibition [1] [%] | Compound | other results |
| --- | --- | --- | --- |
| 6.72 | 98 | Cc1cc(-c2ccccc2C(F)(F)F)cc2cn[nH]c12 |  |
| 1.23 | 91 | Clc1ccccc1-c1ccc2[nH]ncc2c1 |  |
| 0.97 | 97 | CC(C)Oc1cc2[nH]ncc2cc1-c1ccccc1C(F)(F)F |  |
| > 30 |  | CNC(=O)c1cc2[nH]ncc2cc1-c1ccccc1C(F)(F)F |  |
| 0.048 | 98 | Fc1cc2[nH]ncc2cc1-c1ccccc1C(F)(F)F |  |
| 0.061 | 99 | FC(F)(F)c1ccccc1-c1cc2cn[nH]c2cc1C1CC1 |  |
| 3.09 | 83 | Cc1n[nH]c2ccc(-c3ccccc3C(F)(F)F)cc12 |  |
| 0.584 | 96 | CCc1ccccc1-c1ccc2[nH]ncc2c1 |  |
| 0.024 | 98 | FC(F)(F)c1ccccc1-c1cc2cn[nH]c2cc1Cl | IC50 [2]: > 30 µM; inhibition [3]: 0%; bioavailability [4]: 63%; Vd [5]: 1.65 L/kg; AUC [6]: 26.2 µM·h; clearance [7]: 13.6 mL/min/kg; IC50 [8]: 0.094 µM; inhibition [9]: 100%; Cmax [10]: 6.05 µM; IC50 [11]: 0.169 µM; inhibition [12]: 98%; IC50 [13]: 17.1 µM; inhibition [13]: 71%; Ratio IC50 [14]: > 100; Ratio IC50 [15]: > 100; Ratio IC50 [16]: > 100; Tmax [17]: 0.5 h; half-life [18]: 3.4 h; IC50 [19]: 16.7 µM; inhibition [19]: 70% |
| 7.41 | 98 | Cn1ncc2cc(-c3ccccc3C(F)(F)F)ccc21 |  |
| 0.296 | 97 | Fc1c(-c2ccccc2C(F)(F)F)ccc2[nH]ncc12 |  |
| 30 |  | Fc1ccc(-c2ccc3[nH]ncc3c2)c(C(F)(F)F)c1 |  |
| 0.103 | 100 | FC(F)c1cc2[nH]ncc2cc1-c1ccccc1C(F)(F)F |  |
| 0.514 | 93 | CC(C)c1ccccc1-c1ccc2[nH]ncc2c1 |  |
| 8.9 | 97 | Fc1cccc(-c2ccc3[nH]ncc3c2)c1C(F)(F)F |  |
